The structures appear in SMILES notation. Calls of active or inactive are those of the source.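 The calls were made as follows: active = maximal cell kill higher at a 0.156 ng/ml dose of TRAIL, the death-signal protein, than with no TRAIL; inactive = the rest.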 Some results are limits rather than exact numbers.

Experiment [1] has as its system PPC-1 cytotoxicity with TRAIL, ATPLite luminescence, 24 h. The experiment is described as follows: cytotoxicity with versus without TRAIL, dose response, mechanism study for TRAIL sensitizer project, cell-based, PPC-1, ATPlite luminescence, 24 h (AID 1765). In short, it runs like this:
(§1)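 test system = PPC-1 cells | probe or stimulus = TRAIL 0.156 or 0 ng/mL | doses = 2-fold series from 10 µM, 0.5% DMSO | times = compound pre-incubation 4 h before TRAIL, then 24 h TRAIL exposure | measured by = ATPlite luminescence | controls = 10 µM doxorubicin with TRAIL as full-kill reference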
On the technique in general: Cellular ATP, detected with luciferase, serves as a proxy for viable cell number.

Test in experiment [2]: as above
As to conditions: PPC-1 cytotoxicity with TRAIL, ATPLite luminescence, 24 h. The procedure, abridged:
as §1

[3] abbreviates: measured here: cytotoxicity without TRAIL.
Setting [4] is: measured here: max cytotoxicity with TRAIL.
Setting [5] is: measured here: max cytotoxicity without TRAIL.

Broadly, the EC50 is the concentration giving half of the maximal effect. Take `CSc1nc(-c2ccccc2)nc(C(Cl)Cl)n1`: the EC50 was > 10000 nM (inactive) in experiment [1] and above 10000 nM in experiment [1] (setting [3]).

On to `CCSc1nc(-c2ccccc2)nc(C(Cl)Cl)n1`, for which the maximal effect was 46.7% in experiment [2] (setting [4]) and 34.2% in experiment [2] (setting [5]). Moreover, the EC50 in experiment [1] is 2580 nM; in experiment [1] (setting [3]), 2500 nM.

In the case of `CSc1nc(-c2ccc(C)cc2)nc(C(Cl)Cl)n1`, the values for the maximal effect in experiment [2] (setting [4]) and in experiment [2] (setting [5]) were 94.5% and 50.4%, respectively. Besides, the figures for the EC50 in experiment [1] and in experiment [1] (setting [3]) were 1000 nM and 810 nM, respectively.

For the origin of these results see PubChem BioAssay AID1765 (Sanford-Burnham Center for Chemical Genomics, 2009).
